Laboratory results published in ChEMBL document CHEMBL5303300, “EUbOPEN Chemogenomics Library - Multiplex” (2023).
Values joined by “and” are separate entries in the source; they are usually repeats but may differ in a detail not shown here. Equal values may be shown once.

Test system: Fibroblast
Assay: Multiplex assay against human fibroblast
Assay type: toxicity, cell-based
Conditions: number of replicates 2
Procedure, shortened: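 Imaging took place on a CQ1 microscope at 37°C and 5% CO2 once compound had been added to live cells stained at seeding with Hoechst33342, BioTracker Green Microtubule Cytoskeleton Dye, MitoTracker Red and Annexin V Alexa Fluor 680. CellPathfinder machine-learning gating classed cells as Hoechst high-intensity objects or normal cells, classed normal cells as having healthy, pyknosed or fragmented nuclei, and classed pyknosed cells as mitotic or apoptotic. Tubulin, mitochondrial-mass and membrane-permeability phenotypes are per cents of the healthy-nucleus cells.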

[1] = 12 h, 1 µM, compound concentration 1 uM
[2] = 12 h, 10 µM, compound concentration 10 uM
[3] = 24 h, 1 µM, compound concentration 1 uM
[4] = 24 h, 10 µM, compound concentration 10 uM
[5] = 48 h, 1 µM, compound concentration 1 uM
[6] = 48 h, 10 µM, compound concentration 10 uM

COc1cc(OC)cc(C(=O)NNC(=O)Nc2cccc3ccccc23)c1
Population Apoptotic (%) [1]: 32% and 47%
Population Fragmented Nuclei (%) [1]: 6% and 18%
Population Healthy Nuclei (%) [1]: 77% and 72%
Population Hoechst High Intensity Objects (%) [1]: 0%
Population Membrane Permeable-Phenotype (%) [1]: 3%
Population Mitochondria Different-Phenotype (%) [1]: 0% and 1%
Population Mitotic Cells (%) [1]: 67% and 52%
Population Normal (%) [1]: 100%
Population Pyknosed Nuclei (%) [1]: 15% and 8%
Population Tubulin-Different-Phenotype (%) [1]: 10% and 5%
Total Cell Count [1]: 196 and 216
Population Apoptotic (%) [2]: 34% and 37%
Population Fragmented Nuclei (%) [2]: 9% and 7%
Population Healthy Nuclei (%) [2]: 70% and 85%
Population Hoechst High Intensity Objects (%) [2]: 0%
Population Membrane Permeable-Phenotype (%) [2]: 3% and 2%
Population Mitochondria Different-Phenotype (%) [2]: 1% and 0%
Population Mitotic Cells (%) [2]: 65% and 62%
Population Normal (%) [2]: 100%
Population Pyknosed Nuclei (%) [2]: 20% and 7%
Population Tubulin-Different-Phenotype (%) [2]: 12% and 6%
Total Cell Count [2]: 159 and 228
Population Apoptotic (%) [3]: 41% and 50%
Population Healthy Nuclei (%) [3]: 87% and 76%
Population Hoechst High Intensity Objects (%) [3]: 0%
Population Membrane Permeable-Phenotype (%) [3]: 3% and 1%
Population Mitochondria Different-Phenotype (%) [3]: 2% and 0%
Population Mitotic Cells (%) [3]: 58% and 50%
Population Normal (%) [3]: 100%
Population Pyknosed Nuclei (%) [3]: 8% and 6%
Population Tubulin-Different-Phenotype (%) [3]: 11% and 3%
Total Cell Count [3]: 199 and 203
Population Apoptotic (%) [4]: 38% and 25%
Population Fragmented Nuclei (%) [4]: 10%
Population Healthy Nuclei (%) [4]: 77% and 85%
Population Hoechst High Intensity Objects (%) [4]: 0%
Population Membrane Permeable-Phenotype (%) [4]: 3% and 0%
Population Mitochondria Different-Phenotype (%) [4]: 2% and 0%
Population Mitotic Cells (%) [4]: 61% and 75%
Population Normal (%) [4]: 100% and 99%
Population Pyknosed Nuclei (%) [4]: 11% and 3%
Total Cell Count [4]: 155 and 236
Population Apoptotic (%) [5]: 62% and 56%
Population Fragmented Nuclei (%) [5]: 7% and 15%
Population Healthy Nuclei (%) [5]: 88% and 78%
Population Hoechst High Intensity Objects (%) [5]: 0%
Population Membrane Permeable-Phenotype (%) [5]: 1% and 2%
Population Mitochondria Different-Phenotype (%) [5]: 0%
Population Mitotic Cells (%) [5]: 37% and 43%
Population Normal (%) [5]: 100%
Population Pyknosed Nuclei (%) [5]: 3% and 6%
Population Tubulin-Different-Phenotype (%) [5]: 5% and 1%
Total Cell Count [5]: 213 and 238
Population Apoptotic (%) [6]: 66% and 70%
Population Fragmented Nuclei (%) [6]: 12% and 9%
Population Healthy Nuclei (%) [6]: 82% and 86%
Population Hoechst High Intensity Objects (%) [6]: 0%
Population Membrane Permeable-Phenotype (%) [6]: 5% and 0%
Population Mitochondria Different-Phenotype (%) [6]: 0%
Population Mitotic Cells (%) [6]: 33% and 30%
Population Normal (%) [6]: 99%
Population Pyknosed Nuclei (%) [6]: 5% and 4%
Population Tubulin-Different-Phenotype (%) [6]: 8% and 1%
Total Cell Count [6]: 165 and 243

CS(=O)(=O)c1ccc(C(=O)Nc2cc(F)cc(COc3ccc(Br)cc3CN3CC[C@H](O)C3)c2)c(Cl)c1.O=CO
Population Apoptotic (%) [1]: 47% and 46%
Population Healthy Nuclei (%) [1]: 54% and 67%
Population Mitotic Cells (%) [1]: 52% and 53%
Population Pyknosed Nuclei (%) [1]: 32% and 19%
Total Cell Count [1]: 177 and 249
Population Apoptotic (%) [2]: 54% and 58%
Population Fragmented Nuclei (%) [2]: 16% and 19%
Population Healthy Nuclei (%) [2]: 51% and 54%
Population Mitotic Cells (%) [2]: 45% and 41%
Population Pyknosed Nuclei (%) [2]: 31% and 26%
Total Cell Count [2]: 197 and 232
Population Apoptotic (%) [3]: 56% and 57%
Population Fragmented Nuclei (%) [3]: 17% and 22%
Population Healthy Nuclei (%) [3]: 55% and 57%
Population Mitotic Cells (%) [3]: 43% and 42%
Population Pyknosed Nuclei (%) [3]: 26% and 20%
Total Cell Count [3]: 195 and 268
Population Fragmented Nuclei (%) [4]: 18%
Population Healthy Nuclei (%) [4]: 57% and 54%
Population Mitotic Cells (%) [4]: 9% and 16%
Population Pyknosed Nuclei (%) [4]: 23% and 22%
Total Cell Count [4]: 187 and 243
Population Apoptotic (%) [5]: 76%
Population Fragmented Nuclei (%) [5]: 21%
Population Healthy Nuclei (%) [5]: 57% and 61%
Population Mitotic Cells (%) [5]: 21% and 23%
Population Pyknosed Nuclei (%) [5]: 20% and 14%
Total Cell Count [5]: 201 and 289
Population Apoptotic (%) [6]: 97%
Population Fragmented Nuclei (%) [6]: 17% and 19%
Population Healthy Nuclei (%) [6]: 54%
Population Mitotic Cells (%) [6]: 2% and 7%
Population Pyknosed Nuclei (%) [6]: 28% and 25%
Total Cell Count [6]: 144 and 211

CS(=O)(=O)c1ccc(NC(=O)c2cccc(COc3ccc(Br)cc3CNCCO)c2)c(Cl)c1.O=CO
Population Apoptotic (%) [1]: 47% and 51%
Population Fragmented Nuclei (%) [1]: 11%
Population Healthy Nuclei (%) [1]: 64% and 70%
Total Cell Count [1]: 184 and 209
Population Apoptotic (%) [2]: 56%
Population Fragmented Nuclei (%) [2]: 22% and 14%
Population Healthy Nuclei (%) [2]: 58% and 59%
Total Cell Count [2]: 327 and 259
Population Apoptotic (%) [3]: 61% and 71%
Population Fragmented Nuclei (%) [3]: 11%
Population Healthy Nuclei (%) [3]: 60% and 68%
Population Pyknosed Nuclei (%) [3]: 19%
Total Cell Count [3]: 187 and 198
Population Apoptotic (%) [4]: 57% and 85%
Population Fragmented Nuclei (%) [4]: 15% and 18%
Population Healthy Nuclei (%) [4]: 65% and 64%
Total Cell Count [4]: 227 and 235
Population Apoptotic (%) [5]: 76% and 80%
Population Fragmented Nuclei (%) [5]: 16% and 17%
Population Healthy Nuclei (%) [5]: 64% and 70%
Population Pyknosed Nuclei (%) [5]: 19%
Total Cell Count [5]: 178 and 216
Population Apoptotic (%) [6]: 85% and 87%
Population Fragmented Nuclei (%) [6]: 16% and 13%
Population Healthy Nuclei (%) [6]: 70% and 72%
Population Pyknosed Nuclei (%) [6]: 14%
Total Cell Count [6]: 211 and 226

Cc1onc(-c2ccccc2Cl)c1C(=O)N(C)c1ccc(Cl)cc1
Population Apoptotic (%) [1]: 35%
Population Fragmented Nuclei (%) [1]: 11% and 12%
Population Healthy Nuclei (%) [1]: 66% and 69%
Population Hoechst High Intensity Objects (%) [1]: 0%
Population Membrane Permeable-Phenotype (%) [1]: 6% and 8%
Population Mitochondria Different-Phenotype (%) [1]: 0%
Population Mitotic Cells (%) [1]: 64%
Population Normal (%) [1]: 100%
Population Pyknosed Nuclei (%) [1]: 22% and 18%
Population Tubulin-Different-Phenotype (%) [1]: 16% and 12%
Total Cell Count [1]: 167 and 197
Population Apoptotic (%) [2]: 36% and 47%
Population Fragmented Nuclei (%) [2]: 8%
Population Healthy Nuclei (%) [2]: 67% and 72%
Population Hoechst High Intensity Objects (%) [2]: 0%
Population Membrane Permeable-Phenotype (%) [2]: 8% and 11%
Population Mitochondria Different-Phenotype (%) [2]: 2%
Population Mitotic Cells (%) [2]: 63% and 52%
Population Normal (%) [2]: 100%
Population Pyknosed Nuclei (%) [2]: 24% and 18%
Population Tubulin-Different-Phenotype (%) [2]: 18% and 15%
Total Cell Count [2]: 185 and 192
Population Apoptotic (%) [3]: 44% and 31%
Population Fragmented Nuclei (%) [3]: 8% and 13%
Population Healthy Nuclei (%) [3]: 66% and 64%
Population Hoechst High Intensity Objects (%) [3]: 0%
Population Membrane Permeable-Phenotype (%) [3]: 7% and 6%
Population Mitochondria Different-Phenotype (%) [3]: 0%
Population Mitotic Cells (%) [3]: 55% and 68%
Population Normal (%) [3]: 100%
Population Pyknosed Nuclei (%) [3]: 24% and 22%
Population Tubulin-Different-Phenotype (%) [3]: 13% and 9%
Total Cell Count [3]: 157 and 204
Population Apoptotic (%) [4]: 56% and 57%
Population Fragmented Nuclei (%) [4]: 5% and 8%
Population Healthy Nuclei (%) [4]: 72% and 74%
Population Hoechst High Intensity Objects (%) [4]: 0%
Population Membrane Permeable-Phenotype (%) [4]: 5% and 8%
Population Mitochondria Different-Phenotype (%) [4]: 4% and 0%
Population Mitotic Cells (%) [4]: 43% and 42%
Population Normal (%) [4]: 100% and 99%
Population Pyknosed Nuclei (%) [4]: 22% and 17%
Population Tubulin-Different-Phenotype (%) [4]: 15% and 11%
Total Cell Count [4]: 166 and 203
Population Apoptotic (%) [5]: 42% and 56%
Population Fragmented Nuclei (%) [5]: 8% and 14%
Population Healthy Nuclei (%) [5]: 72% and 68%
Population Hoechst High Intensity Objects (%) [5]: 0%
Population Membrane Permeable-Phenotype (%) [5]: 2% and 3%
Population Mitochondria Different-Phenotype (%) [5]: 0%
Population Mitotic Cells (%) [5]: 57% and 43%
Population Normal (%) [5]: 100%
Population Pyknosed Nuclei (%) [5]: 18% and 17%
Population Tubulin-Different-Phenotype (%) [5]: 9% and 4%
Total Cell Count [5]: 148 and 214
Population Apoptotic (%) [6]: 65% and 54%
Population Healthy Nuclei (%) [6]: 77% and 74%
Population Hoechst High Intensity Objects (%) [6]: 0%
Population Membrane Permeable-Phenotype (%) [6]: 7% and 4%
Population Mitochondria Different-Phenotype (%) [6]: 1% and 0%
Population Mitotic Cells (%) [6]: 34% and 45%
Population Normal (%) [6]: 100%
Population Pyknosed Nuclei (%) [6]: 18% and 9%
Population Tubulin-Different-Phenotype (%) [6]: 11% and 8%
Total Cell Count [6]: 157 and 221
